Assay results from ChEMBL document CHEMBL1949593, “Stilbene-chalcone hybrids: design, synthesis, and evaluation as a new class of antimalarial scaffolds that trigger cell death through stage specific apoptosis” (J Med Chem, 2012).
Calls of active or inactive are those of the source. The calls are words filed in the database; no cut-off is given here.

How the values were obtained:
[1] = tested on: Plasmodium falciparum; experiment: Induction of apoptosis in chloroquine-sensitive Plasmodium falciparum 3D7 trophozoites assessed as chromatin fragmentation at 6 uM at 18 hrs by Hoechst 33342 staining; assay type: functional, organism-based
Method in brief: (§1)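 3D7 trophozoite cultures were treated 18 or 24 h, and ring cultures 24, 42 or 48 h. Parasites were stained with Hoechst 33342 for 10 min at room temperature, washed with PBS, and smeared. Condensed or fragmented chromatin (blue, 460 nm) was viewed by fluorescence microscopy.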

[2] = Inhibition of Plasmodium falciparum falcipain-2 using benzyloxycarbonyl-Phe-Arg-7-amino-4-methyl coumarin hydrochloride as substrate preincubated for 10 mins prior substrate addition by fluorimetric assay
Method in brief: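 Recombinant falcipain-2 (2 μg) was preincubated 10 min at room temperature with or without compound, in triplicate. Buffer was 100 mM sodium acetate pH 5.5 with 10 mM DTT and 1% final DMSO. Z-Phe-Arg-AMC was then added at 10 μM final. AMC release was read at ex 355/em 460 nm. IC50 was taken by visual matching of 50% inhibition.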

[3] = tested on: Plasmodium falciparum; experiment: Antimalarial activity against chloroquine-sensitive Plasmodium falciparum 3D7 assessed as inhibition of schizonts growth at 6 uM treated for 8 hrs followed by washout measured after 48 hrs by Giemsa staining; assay type: functional, organism-based
Method in brief: (§2)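 Highly synchronized 3D7 schizonts were exposed to drug for 8 h under normal culture conditions, alongside untreated controls. After a media wash, cultures were incubated for 48 h with or without drug. Giemsa-stained thin smears were examined microscopically for parasitemia and stage, and compared with control.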

[4] = Resistance index, ratio of IC50 for ring stage chloroquine-resistant Plasmodium falciparum Dd2 to IC50 for ring stage chloroquine-sensitive Plasmodium falciparum 3D7; assay type: functional
[5] = Therapeutic index, ratio of IC50 for […] cells to IC50 for ring stage chloroquine-sensitive Plasmodium falciparum 3D7; assay type: cell-based; details: mouse, read-out: Ratio IC50
Method in brief: (§3)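 HeLa or L929 fibroblasts were seeded at 10^4 cells per well in RPMI with 10% FBS, left overnight, then exposed 24 h at 37 °C, 5% CO2. MTT was added for 3 h; formazan was dissolved in DMSO and read at 570 nm. IC50 came from dose–response curves. Index = IC50(mammalian)/IC50(Pf 3D7, SYBR Green assay).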

[6] = tested on: Plasmodium falciparum; experiment: Induction of apoptosis in ring stage chloroquine-sensitive Plasmodium falciparum 3D7 assessed as nuclear condensation at 6 uM at 24 hrs by Giemsa staining; assay type: functional, organism-based
[7] = tested on: Plasmodium falciparum; experiment: Induction of apoptosis in chloroquine-sensitive Plasmodium falciparum 3D7 trophozoites assessed as disruption of mitochondrial membrane potential at 6 uM by JC-1 staining; assay type: functional, organism-based
Method in brief: (§4)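 3D7 ring cultures were treated 24, 42 or 48 h, and trophozoite cultures 18 or 24 h. Parasites were stained with JC-1 for 20 min at 37 °C and viewed as wet mounts by fluorescence microscopy. Red-orange aggregate signal (590 nm) indicates intact ΔΨm; green monomer signal (525 nm) indicates dissipation.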

[8] = Therapeutic index, ratio of IC50 for human HeLa cells to IC50 for ring stage chloroquine-sensitive Plasmodium falciparum 3D7; assay type: cell-based; details: read-out: Ratio IC50; method in brief: as §3
[9] = tested on: Plasmodium falciparum; experiment: Growth inhibition of ring stage chloroquine-sensitive Plasmodium falciparum 3D7 at 6 uM treated for 48 hrs following washout incubated for 48 hrs in drug free medium by SYBR green 1-based fluorescence assay; assay type: functional, organism-based
Method in brief: (§5)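 Stage-specific exposure of synchronized 3D7: rings 48 h, trophozoites 24 h, schizonts 8 h. Drug was removed by media wash and cultures grew 48 h drug-free, in a separate triplicate set. Growth was read by SYBR Green I fluorescence and expressed as percent inhibition relative to drug-free control.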

[10] = tested on: Plasmodium falciparum; experiment: Growth inhibition of chloroquine-sensitive Plasmodium falciparum 3D7 schizonts at 6 uM treated for 8 hrs following washout incubated for 48 hrs in drug free medium by Giemsa staining; assay type: functional, organism-based
Method in brief: (§6)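 Highly synchronized 3D7 cultures were exposed by stage: rings 48 h, trophozoites 24 h, schizonts 8 h. After a media wash, cultures grew 48 h in drug-free complete RPMI, in triplicate. Giemsa smears were read by counting 3000 cells per stage; pycnotic parasites were scored nonviable. Inhibition is percent of drug-free control.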

[11] = tested on: Plasmodium falciparum; experiment: Induction of apoptosis in ring stage chloroquine-sensitive Plasmodium falciparum 3D7 assessed as disruption of mitochondrial membrane potential at 6 uM by JC-1 staining; assay type: functional, organism-based; method in brief: as §4
[12] = tested on: Plasmodium falciparum; experiment: Growth inhibition of ring stage chloroquine-sensitive Plasmodium falciparum 3D7 at 6 uM treated for 48 hrs followed by washout measured after 48 hrs by Giemsa staining; assay type: functional, organism-based; method in brief: as §6
[13] = tested on: Plasmodium falciparum; experiment: Induction of apoptosis in ring stage chloroquine-sensitive Plasmodium falciparum 3D7 assessed as chromatin condensation at 6 uM at 18 hrs by Hoechst 33342 staining; assay type: functional, organism-based
[14] = Resistance index, ratio of IC50 for ring stage chloroquine-resistant Plasmodium falciparum INDO to IC50 for ring stage chloroquine-sensitive Plasmodium falciparum 3D7; assay type: functional
[15] = tested on: Plasmodium falciparum; experiment: Antimalarial activity against ring stage chloroquine-resistant Plasmodium falciparum Dd2 infected in human O positive erythrocytes after 48 hrs by SYBR green 1 fluorescence assay; assay type: functional, organism-based; details: Dd2, 48 h
Method in brief: (§7)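 Ring-stage cultures were sorbitol-synchronized in O+ human erythrocytes in RPMI 1640 with 0.5% Albumax, hypoxanthine and gentamicin, then plated at 2% hematocrit and 1% parasitemia. Drugs were tested at 0–100 μM (final DMSO 0.4%) in triplicate for 48 h at 37 °C under 5% O2/5% CO2/90% N2. Read-out was SYBR Green I (ex 497/em 520 nm). IC50 was read visually as 50% growth inhibition, with chloroquine as control.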

[16] = tested on: Plasmodium falciparum; experiment: Reduction in parasitemia of ring stage chloroquine-sensitive Plasmodium falciparum 3D7 at 6 uM after 48 hrs by Giemsa staining; assay type: functional, organism-based
[17] = tested on: Plasmodium falciparum; experiment: Induction of apoptosis in ring stage chloroquine-sensitive Plasmodium falciparum 3D7 assessed as chromatin fragmentation at 6 uM at 18 hrs by Hoechst 33342 staining; assay type: functional, organism-based
[18] = tested on: Plasmodium falciparum; experiment: Reduction in parasitemia of chloroquine-sensitive Plasmodium falciparum 3D7 trophozoites at 6 uM after 48 hrs by Giemsa staining; assay type: functional, organism-based
[19] = tested on: Plasmodium falciparum; experiment: Antimalarial activity against ring stage chloroquine-resistant Plasmodium falciparum INDO infected in human O positive erythrocytes after 48 hrs by SYBR green 1 fluorescence assay; assay type: functional, organism-based; method in brief: as §7
[20] = tested on: Plasmodium falciparum; experiment: Antimalarial activity against chloroquine-sensitive Plasmodium falciparum 3D7 assessed as merozoites egress at 6 uM treated for 8 hrs followed by washout measured after 48 hrs by Giemsa staining; assay type: functional, organism-based; method in brief: as §2
[21] = tested on: Plasmodium falciparum; experiment: Growth inhibition of chloroquine-sensitive Plasmodium falciparum 3D7 trophozoites at 6 uM treated for 24 hrs following washout incubated for 48 hrs in drug free medium by Giemsa staining; assay type: functional, organism-based; method in brief: as §6
[22] = tested on: Plasmodium falciparum; experiment: Growth inhibition of chloroquine-sensitive Plasmodium falciparum 3D7 schizonts at 6 uM treated for 8 hrs following washout incubated for 48 hrs in drug free medium by SYBR green 1-based fluorescence assay; assay type: functional, organism-based; method in brief: as §5
[23] = tested on: Plasmodium falciparum; experiment: Induction of apoptosis in chloroquine-sensitive Plasmodium falciparum 3D7 trophozoites assessed as nuclear condensation at 6 uM at 24 hrs by Giemsa staining; assay type: functional, organism-based
[24] = tested on: Plasmodium falciparum; experiment: Antimalarial activity against ring stage chloroquine-sensitive Plasmodium falciparum 3D7 infected in human O positive erythrocytes after 48 hrs by SYBR green 1 fluorescence assay; assay type: functional, organism-based; details: 3D7, 48 h
Method in brief: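 P. falciparum 3D7 in O+ human erythrocytes in complete RPMI with Albumax at 37 °C under 5% O2/5% CO2. Culture was sorbitol-synchronized to rings and plated at 2% hematocrit, 1% parasitemia. Drug range was 0–100 μM with 0.4% final DMSO, in triplicate. After 48 h, SYBR Green I fluorescence was read (ex 497/em 520 nm). IC50 was taken by visual matching of 50% growth inhibition.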

[25] = tested on: Plasmodium falciparum; experiment: Growth inhibition of chloroquine-sensitive Plasmodium falciparum 3D7 trophozoites at 6 uM treated for 18 hrs followed by washout measured after 54 hrs by Giemsa staining; assay type: functional, organism-based
[26] = tested on: Plasmodium falciparum; experiment: Induction of internucleosomal fragmentation in chloroquine-sensitive Plasmodium falciparum 3D7 trophozoites at 6 uM at 24 hrs by Hoechst 33342 staining; assay type: functional, organism-based; method in brief: as §1
[27] = tested on: Plasmodium falciparum; experiment: Inhibition of RBC invasion of chloroquine-sensitive Plasmodium falciparum 3D7 schizonts at 6 uM treated for 8 hrs followed by washout measured after 48 hrs by Giemsa staining; assay type: functional, organism-based; method in brief: as §2
[28] = tested on: Plasmodium falciparum; experiment: Growth inhibition of chloroquine-sensitive Plasmodium falciparum 3D7 trophozoites at 6 uM treated for 24 hrs following washout incubated for 48 hrs in drug free medium by SYBR green 1-based fluorescence assay; assay type: functional, organism-based; method in brief: as §5
[29] = tested on: Plasmodium falciparum; experiment: Induction of internucleosomal fragmentation in ring stage chloroquine-sensitive Plasmodium falciparum 3D7 at 6 uM at 24 hrs by Hoechst 33342 staining; assay type: functional, organism-based; method in brief: as §1
[30] = tested on: Plasmodium falciparum; experiment: Induction of apoptosis in chloroquine-sensitive Plasmodium falciparum 3D7 trophozoites assessed as chromatin condensation at 6 uM at 18 hrs by Hoechst 33342 staining; assay type: functional, organism-based; method in brief: as §1

Q: What does the source list for `COc1cc(OC)c(OC)cc1/C=C/C(=O)c1ccc(/C=C/c2cc(OC)c(O)c(OC)c2)cc1`?
A: Activity [1]: Active; IC50 [2]: 37.5 µM; growth inhibition (GI) [3]: inactive; Ratio IC50 [4]: 2.9; selectivity ratio [5]: 45.5; Activity [6]: Active; Activity [7]: Active; selectivity ratio [8]: 42.3; growth inhibition (GI) [9]: Active; growth inhibition (GI) [10]: inactive; Activity [11]: Active; growth inhibition (GI) [12]: Active; Activity [13]: Active; Ratio IC50 [14]: 0.64; IC50 [15]: 6.4 µM; Activity [16]: Active; Activity [17]: Active; Activity [18]: Active; IC50 [19]: 1.4 µM; inhibition [20]: inactive; growth inhibition (GI) [21]: Active; growth inhibition (GI) [22]: inactive; Activity [23]: Active; IC50 [24]: 2.2 µM; growth inhibition (GI) [25]: Active; Activity [26]: Active; inhibition [27]: inactive; growth inhibition (GI) [28]: Active; Activity [29]: inactive; Activity [30]: Active
